Legend:
NCI-H322M = experiment: Anticancer activity against human NCI-H322M cells after 48 hrs by sulforhodamine B assay; type: functional
Method in brief: (§1)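 NCI 60-cell-line in vitro screen, second stage: five concentration levels (100, 10, 1.0, 0.1 and 0.01 μM) with 48 h continuous drug exposure. Cell growth was estimated by sulforhodamine B protein staining. GI50 is the drug concentration that gives a 50% reduction in net protein increase relative to control cells over the incubation.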

MDA-MB-468 [1] = experiment: Anticancer activity against human MDA-MB-468 cells after 48 hrs by sulforhodamine B assay; type: functional; conditions: MDA-MB-468, 48 h; method in brief: as §1
SK-MEL-2 = experiment: Cytotoxicity against human SK-MEL-2 cells; type: cell-based
Method in brief: (§2)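 NCI 60 human tumour cell line screen, second stage at five concentrations (100, 10, 1.0, 0.1 and 0.01 μM). Continuous drug exposure for 48 h, with cell growth estimated by sulforhodamine B protein staining. GI50 is the drug concentration giving a 50% reduction in net protein increase relative to control cells over the incubation.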

SF-539 = experiment: Anticancer activity against human SF539 cells after 48 hrs by sulforhodamine B assay; type: functional; conditions: SF-539, 48 h; method in brief: as §1
KM12 = experiment: Anticancer activity against human KM12 cells after 48 hrs by sulforhodamine B assay; type: functional; conditions: KM12, 48 h; method in brief: as §1
CAKI-1 = experiment: Cytotoxicity against human Caki1 cells; type: cell-based; method in brief: as §2
LOX IMVI [2] = experiment: Cytotoxicity against human LOXIMVI cells; type: cell-based; method in brief: as §2
SN12C [3] = experiment: Cytotoxicity against human SN12C cells; type: cell-based
Method in brief: (§3)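 NCI 60 human tumour cell line screen; five concentration levels (100, 10, 1.0, 0.1 and 0.01 μM), 48 h continuous drug exposure. Cell growth estimated by sulforhodamine B (SRB) protein staining. GI50 taken as the drug concentration giving a 50% reduction in net protein increase relative to control cells over the incubation.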

SK-OV-3 = experiment: Cytotoxicity against human SKOV3 cells; type: cell-based; method in brief: as §2
M14 = experiment: Anticancer activity against human M14 cells after 48 hrs by sulforhodamine B assay; type: functional; conditions: M14, 48 h; method in brief: as §1
HOP-62 [4] = experiment: Anticancer activity against human HOP62 cells after 48 hrs by sulforhodamine B assay; type: functional; conditions: HOP-62, 48 h; method in brief: as §1
UACC-62 = experiment: Cytotoxicity against human UACC62 cells; type: cell-based; method in brief: as §3
MDA-MB-231 = experiment: Anticancer activity against human MDA-MB-231 cells after 48 hrs by sulforhodamine B assay; type: functional; conditions: MDA-MB-231, 48 h; method in brief: as §1
SNB-75 = experiment: Anticancer activity against human SNB75 cells after 48 hrs by sulforhodamine B assay; type: functional; conditions: SNB-75, 48 h
Method in brief: (§4)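 NCI 60-cell-line screen, second stage. Five concentration levels (100, 10, 1.0, 0.1 and 0.01 μM), 48 h continuous drug exposure. Cell growth was estimated by sulforhodamine B protein staining. GI50 is the concentration giving a 50% reduction in net protein increase relative to control cells over the drug incubation. Compounds entered this stage after an earlier single-dose screen.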

RXF 393 = experiment: Anticancer activity against human RXF393 cells after 48 hrs by sulforhodamine B assay; type: functional; conditions: RXF 393, 48 h; method in brief: as §1
SK-MEL-28 [5] = experiment: Cytotoxicity against human SK-MEL-28 cells; type: cell-based; method in brief: as §2
A498 = experiment: Anticancer activity against human A498 cells after 48 hrs by sulforhodamine B assay; type: functional; conditions: A498, 48 h; method in brief: as §1
DU-145 = experiment: Cytotoxicity against human DU145 cells; type: cell-based; method in brief: as §2
HCT-15 [6] = experiment: Cytotoxicity against human HCT15 cells; type: cell-based; method in brief: as §2
HCT-15 [7] = experiment: Anticancer activity against human HCT15 cells after 48 hrs by sulforhodamine B assay; type: functional; conditions: HCT-15, 48 h; method in brief: as §1
PC-3 = experiment: Cytotoxicity against human PC3 cells; type: cell-based; method in brief: as §2
T47D = experiment: Cytotoxicity against human T47D cells; type: cell-based; method in brief: as §3
HOP-62 [8] = experiment: Cytotoxicity against human HOP62 cells; type: cell-based; method in brief: as §2
SK-MEL-28 [9] = experiment: Anticancer activity against human SK-MEL-28 cells after 48 hrs by sulforhodamine B assay; type: functional; conditions: SK-MEL-28, 48 h; method in brief: as §1
NCI-H522 = experiment: Anticancer activity against human NCI-H522 cells after 48 hrs by sulforhodamine B assay; type: functional; conditions: NCI-H522, 48 h; method in brief: as §1
A549 = experiment: Anticancer activity against human A549 cells after 48 hrs by sulforhodamine B assay; type: functional; conditions: A549, 48 h; method in brief: as §1
786-0 = experiment: Anticancer activity against human 786-0 cells after 48 hrs by sulforhodamine B assay; type: functional; conditions: 786-0, 48 h; method in brief: as §1
LOX IMVI [10] = experiment: Anticancer activity against human LOXIMVI cells after 48 hrs by sulforhodamine B assay; type: functional; method in brief: as §1
SN12C [11] = experiment: Anticancer activity against human SN12C cells after 48 hrs by sulforhodamine B assay; type: functional; method in brief: as §1
COLO 205 [12] = experiment: Anticancer activity against human COLO205 cells after 48 hrs by sulforhodamine B assay; type: functional; conditions: COLO 205, 48 h; method in brief: as §1
OVCAR-5 [13] = experiment: Anticancer activity against human OVCAR5 cells after 48 hrs by sulforhodamine B assay; type: functional; conditions: OVCAR-5, 48 h; method in brief: as §1
NCI/ADR-RES = experiment: Cytotoxicity against human NCI/ADR-RES cells; type: cell-based; method in brief: as §2
OVCAR-8 = experiment: Anticancer activity against human OVCAR8 cells after 48 hrs by sulforhodamine B assay; type: functional; conditions: OVCAR-8, 48 h; method in brief: as §1
OVCAR-5 [14] = experiment: Cytotoxicity against human OVCAR5 cells; type: cell-based; method in brief: as §2
COLO 205 [15] = experiment: Cytotoxicity against human COLO205 cells; type: cell-based; method in brief: as §2
NCI-H23 = experiment: Cytotoxicity against human NCI-H23 cells; type: cell-based; method in brief: as §2
NCI-H460 = experiment: Cytotoxicity against human NCI-H460 cells; type: cell-based; method in brief: as §2
MDA-MB-468 [16] = experiment: Cytotoxicity against human MDA-MB-468 cells; type: cell-based; method in brief: as §2
OVCAR-4 = experiment: Anticancer activity against human OVCAR4 cells after 48 hrs by sulforhodamine B assay; type: functional; conditions: OVCAR-4, 48 h; method in brief: as §1
SK-MEL-5 [17] = experiment: Anticancer activity against human SK-MEL-5 cells after 48 hrs by sulforhodamine B assay; type: functional; conditions: SK-MEL-5, 48 h; method in brief: as §1
TK-10 [18] = experiment: Anticancer activity against human TK10 cells after 48 hrs by sulforhodamine B assay; type: functional; conditions: TK-10, 48 h; method in brief: as §4
MDA-MB-435 = experiment: Cytotoxicity against human MDA-MB-435 cells; type: cell-based; method in brief: as §2
IGROV-1 = experiment: Cytotoxicity against human IGROV1 cells; type: cell-based; method in brief: as §2
K562 = experiment: Anticancer activity against human K562 cells after 48 hrs by sulforhodamine B assay; type: functional; conditions: K562, 48 h; method in brief: as §1
TK-10 [19] = experiment: Cytotoxicity against human TK10 cells; type: cell-based; method in brief: as §3
MCF7 = experiment: Cytotoxicity against human MCF7 cells; type: cell-based; method in brief: as §2
U-251 = experiment: Cytotoxicity against human U251 cells; type: cell-based; method in brief: as §3
UACC-257 = experiment: Anticancer activity against human UACC257 cells after 48 hrs by sulforhodamine B assay; type: functional; conditions: UACC-257, 48 h; method in brief: as §4
HT-29 = experiment: Anticancer activity against human HT-29 cells after 48 hrs by sulforhodamine B assay; type: functional; conditions: HT-29, 48 h; method in brief: as §1
SK-MEL-5 [20] = experiment: Cytotoxicity against human SK-MEL-5 cells; type: cell-based; method in brief: as §2
SR [21] = experiment: Cytotoxicity against human SR cells; type: cell-based; method in brief: as §3
SR [22] = experiment: Anticancer activity against human SR cells after 48 hrs by sulforhodamine B assay; type: functional; method in brief: as §4
HOP-92 = experiment: Anticancer activity against human HOP92 cells after 48 hrs by sulforhodamine B assay; type: functional; conditions: HOP-92, 48 h; method in brief: as §1

## Oc1ccc(Cc2ccc(O)c(C3CC(c4ccc(Cl)cc4)=NN3)c2)cc1C1CC(c2ccc(Cl)cc2)=NN1 (stereo not drawn)
NCI-H322M
  GI50: 4.17 µM
MDA-MB-468 [1]
  GI50: 3.5 µM
SK-MEL-2
  LC50: 85.5 µM
SF-539
  GI50: 5.82 µM
KM12
  GI50: 3.09 µM
CAKI-1
  LC50: > 100 µM
LOX IMVI [2]
  LC50: > 100 µM
SN12C [3]
  LC50: > 100 µM
SK-OV-3
  LC50: > 100 µM
M14
  GI50: 4.45 µM
HOP-62 [4]
  GI50: 4.16 µM
UACC-62
  LC50: 43.6 µM
MDA-MB-231
  GI50: 2.65 µM
SNB-75
  GI50: 4.26 µM
RXF 393
  GI50: 3.99 µM
SK-MEL-28 [5]
  LC50: > 100 µM
A498
  GI50: 5.37 µM
DU-145
  LC50: > 100 µM
HCT-15 [6]
  LC50: > 100 µM
HCT-15 [7]
  GI50: 2.51 µM
PC-3
  LC50: > 100 µM
T47D
  LC50: > 100 µM
HOP-62 [8]
  LC50: > 100 µM
SK-MEL-28 [9]
  GI50: 9.84 µM
NCI-H522
  GI50: 2.95 µM
A549
  GI50: 2.45 µM
786-0
  GI50: 3.81 µM
LOX IMVI [10]
  GI50: 1.82 µM
SN12C [11]
  GI50: 2.86 µM
COLO 205 [12]
  GI50: 5.44 µM
OVCAR-5 [13]
  GI50: 6.1 µM
NCI/ADR-RES
  LC50: > 100 µM
OVCAR-8
  GI50: 2.46 µM
OVCAR-5 [14]
  LC50: > 100 µM
COLO 205 [15]
  LC50: > 100 µM
NCI-H23
  LC50: > 100 µM
NCI-H460
  LC50: > 100 µM
MDA-MB-468 [16]
  LC50: > 100 µM
OVCAR-4
  GI50: 3.54 µM
SK-MEL-5 [17]
  GI50: 3.36 µM
TK-10 [18]
  GI50: 5.34 µM
MDA-MB-435
  LC50: > 100 µM
IGROV-1
  LC50: > 100 µM
K562
  GI50: 1.75 µM
TK-10 [19]
  LC50: > 100 µM
MCF7
  LC50: > 100 µM
U-251
  LC50: > 100 µM
UACC-257
  GI50: 2.56 µM
HT-29
  GI50: 7.25 µM
SK-MEL-5 [20]
  LC50: 36.7 µM
SR [21]
  LC50: > 100 µM
SR [22]
  GI50: 1.83 µM
HOP-92
  GI50: 3.39 µM
